# Laboratory results published in paper PMC2094211 (Biochimica et Biophysica Acta. Molecular Basis of Disease, 2007).
# Square brackets hold non-standard residues; d marks the D form. Ends that are not written are not given here. * marks the point of attachment. Nle = CCCC[C@H](N)C(=O)O; For = O=C*
# T1: FPR R190/K192 (Homo sapiens, UniProt P21462, N192K)
# T1 sequence (P21462 1-350 N192K): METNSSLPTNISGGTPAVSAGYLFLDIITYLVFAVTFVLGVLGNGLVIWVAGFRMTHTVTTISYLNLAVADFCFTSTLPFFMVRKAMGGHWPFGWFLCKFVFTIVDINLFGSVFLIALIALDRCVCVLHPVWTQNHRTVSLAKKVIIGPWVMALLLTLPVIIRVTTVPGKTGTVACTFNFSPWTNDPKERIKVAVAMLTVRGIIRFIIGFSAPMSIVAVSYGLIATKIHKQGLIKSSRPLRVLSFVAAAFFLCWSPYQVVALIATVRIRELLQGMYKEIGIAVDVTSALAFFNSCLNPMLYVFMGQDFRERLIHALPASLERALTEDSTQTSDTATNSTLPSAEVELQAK
# T2: FPR R190/N192 (Homo sapiens, UniProt P21462)
# T2 sequence (P21462 1-350): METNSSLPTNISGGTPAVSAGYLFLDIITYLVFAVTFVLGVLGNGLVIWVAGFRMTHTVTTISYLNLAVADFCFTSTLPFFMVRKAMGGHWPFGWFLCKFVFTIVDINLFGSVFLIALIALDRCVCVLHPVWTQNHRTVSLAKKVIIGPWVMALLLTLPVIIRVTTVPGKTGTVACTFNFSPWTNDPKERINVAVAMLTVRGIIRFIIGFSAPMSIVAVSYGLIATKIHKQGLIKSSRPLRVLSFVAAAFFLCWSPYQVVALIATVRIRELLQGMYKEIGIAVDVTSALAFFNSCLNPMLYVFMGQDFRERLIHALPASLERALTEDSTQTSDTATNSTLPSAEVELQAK
# T3: FPR W190/N192 (Homo sapiens, UniProt P21462, R190W)
# T3 sequence (P21462 1-350 R190W): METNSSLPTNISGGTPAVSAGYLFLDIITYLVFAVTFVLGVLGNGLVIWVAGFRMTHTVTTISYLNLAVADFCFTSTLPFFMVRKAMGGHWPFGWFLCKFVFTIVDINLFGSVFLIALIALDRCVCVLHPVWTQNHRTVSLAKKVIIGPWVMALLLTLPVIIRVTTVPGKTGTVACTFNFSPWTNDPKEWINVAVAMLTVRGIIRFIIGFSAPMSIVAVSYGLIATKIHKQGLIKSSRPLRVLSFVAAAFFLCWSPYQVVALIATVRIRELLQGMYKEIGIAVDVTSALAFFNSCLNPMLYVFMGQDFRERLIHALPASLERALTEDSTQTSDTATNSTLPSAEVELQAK
# T4: FPR W190/N192 (Homo sapiens, UniProt P21462)
# T4 chain: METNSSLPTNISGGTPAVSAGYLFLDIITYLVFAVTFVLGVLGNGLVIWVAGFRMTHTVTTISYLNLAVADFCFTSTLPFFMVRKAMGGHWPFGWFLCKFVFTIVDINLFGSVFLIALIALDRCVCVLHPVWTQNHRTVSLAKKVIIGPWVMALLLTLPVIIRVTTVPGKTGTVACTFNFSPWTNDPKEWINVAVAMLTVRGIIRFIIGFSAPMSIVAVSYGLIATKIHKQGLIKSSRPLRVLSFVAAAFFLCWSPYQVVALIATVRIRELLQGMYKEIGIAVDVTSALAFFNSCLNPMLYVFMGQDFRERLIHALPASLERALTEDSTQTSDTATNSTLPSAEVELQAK
# T5: FPR R190/N192 (Homo sapiens, UniProt P21462)
# T5 chain: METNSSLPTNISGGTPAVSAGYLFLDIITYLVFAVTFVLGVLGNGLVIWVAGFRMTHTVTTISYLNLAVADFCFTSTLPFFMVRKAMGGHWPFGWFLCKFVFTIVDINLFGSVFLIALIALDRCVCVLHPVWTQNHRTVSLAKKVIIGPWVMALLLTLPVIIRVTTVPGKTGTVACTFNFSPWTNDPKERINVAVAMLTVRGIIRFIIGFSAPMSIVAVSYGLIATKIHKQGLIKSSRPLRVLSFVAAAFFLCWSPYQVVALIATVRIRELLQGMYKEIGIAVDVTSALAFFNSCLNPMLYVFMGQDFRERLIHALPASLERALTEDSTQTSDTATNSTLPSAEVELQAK
# Columns and labels:
# [1] = target: T1, FPR R190/K192; experiment: FACScan analysis of ligand binding
# [2] = target: T2, FPR R190/N192; experiment: FACScan analysis of ligand binding
# [3] = target: T3, FPR W190/N192; experiment: FACScan analysis of ligand binding
# [4] = target: T2, FPR R190/N192; experiment: Downregulation of surface FPR in CHO S cells; assay type: cell-based
# Method in brief: (§1)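 CHO S cells expressing the FPR variant were exposed to test compound (0.4% DMSO) in CHO-S-SFMII for 1 h at 37 °C. They were washed twice with cold phosphate buffer, then labeled 1 h at 4 °C with 50 nM formyl-Nle-Leu-Phe-Nle-Tyr-Lys-FITC in pH 7.4 buffer with Mg++, Ca++ and 5% FBS. Mean fluorescence was measured by FACScan, minus non-expressing cells.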
# [5] = target: T1, FPR R190/K192; experiment: Downregulation of surface FPR in CHO S cells; assay type: cell-based
# Method in brief: as §1
# [6] = target: T3, FPR W190/N192; experiment: Downregulation of surface FPR in CHO S cells; assay type: cell-based
# Method in brief: as §1
# [7] = target: T4, FPR W190/N192; experiment: FACS competition with formyl-Nle-Leu-Phe-Nle-Tyr-Lys-FITC
# [8] = target: T5, FPR R190/N192; experiment: as above
molecule,measurement,setting,value
Ac-WEDAVGWI-NH2,"Binding relative to WEDWVGWI, R190/K192",[1]; fold weaker,more than 10 fold
same,"Binding relative to WEDWVGWI, R190/N192",[2]; fold weaker,more than 10 fold
same,"Binding relative to WEDWVGWI, W190/N192",[3]; fold weaker,more than 10 fold
Ac-WEDWVGWI-NH2,Ki,"[1]; Ki for binding of peptides to R190/K192 FPR, ± SEM, vs 0.38 nM formyl-Nle-Leu-Phe-Nle-Tyr-Lys-FITC, 4 °C, 60 min",1.3 ± 0.3 µM
same,"Inhibition of the downregulation with 300 nM formyl-Nle-Leu-Phe, R190/N192","[4]; 25 μM peptide, data not shown",~50%
same,Ki,"[2]; Ki for binding of peptides to R190/N192 FPR, ± SEM, vs 0.38 nM formyl-Nle-Leu-Phe-Nle-Tyr-Lys-FITC, 4 °C, 60 min",1.3 ± 0.2 µM
same,"Inhibition of the downregulation with 300 nM formyl-Nle-Leu-Phe, R190/K192","[5]; 25 μM peptide, data not shown",~50%
same,Ki,[3],2.6 ± 0.4 µM
same,"Inhibition of the downregulation with 300 nM formyl-Nle-Leu-Phe, W190/N192","[6]; 25 μM peptide, data not shown",~50%
formyl-NleNleWED,"Downregulation of surface receptor, R190/N192",[4]; concentrations up to 50 μM,very little downregulation
same,"Downregulation of surface receptor, R190/K192",[5]; concentrations up to 50 μM,very little downregulation
same,"Downregulation of surface receptor, W190/N192",[6]; concentrations up to 50 μM,very little downregulation
"For-[Nle][Nle]WEDWVGWI [formyl-NleNleWEDWVGWI, listing 1 of 2 here]",Ki,[7],1 µM
Ac-WEDWVGWI-NH2 [WEDWVGWI (FIV GP-36 peptide)],Ki,[8],1.3 µM
"For-[Nle][Nle]WEDWVGWI [formyl-NleNleWEDWVGWI, listing 2 of 2 here]",Ki,[8],0.48 µM
